Source: ChEMBL document CHEMBL1149652, “Synthesis and structure-activity relationship study of cytotoxic germanicane- and lupane-type 3beta-O-monodesmosidic saponins starting from betulin” (Bioorg Med Chem, 2007)

Key:
DLD-1 = experiment: Cytotoxicity against human DLD1 cells assessed as cell viability after 48 hrs; format: functional, cell-based; details: DLD-1, 48 h
Summary of the method: (§1)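 Cells from ATCC grown in MEM with Earle's salts, L-glutamine, 10% FBS, vitamins, essential amino acids, sodium pyruvate, penicillin/streptomycin, 37 °C, 5% CO2. Exponentially growing cells seeded at 5 × 10^3 per well, adhered 16 h, then exposed 48 h to increasing concentrations from DMSO stocks (final DMSO 0.5% v/v). Resazurin fluorescence read (ex 530/em 590 nm), blank-subtracted, expressed as survival versus control wells. IC50 given as mean ± standard deviation, three experiments in triplicate.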

[1] = Cytotoxicity against human WS1 cells assessed as cell viability after 48 hrs; format: cell-based; details: WS1, 48 h; summary of the method: as §1
A549 = experiment: Cytotoxicity against human A549 cells assessed as cell viability after 48 hrs; format: functional, cell-based; details: A549, 48 h; summary of the method: as §1

SMILES	IC50 (DLD-1) [µM]	IC50 [1] [µM]	IC50 (A549) [µM]
C=C(C)[C@@H]1CC[C@]2(CO)CC[C@]3(C)[C@H](CC[C@@H]4[C@@]5(C)CC[C@H](O[C@H]6O[C@H](CO)[C@@H](O)[C@H](O)[C@@H]6O)C(C)(C)[C@@H]5CC[C@]43C)[C@@H]12	10.1	5.1	7.3
C=C(C)[C@@H]1CC[C@]2(C(=O)O)CC[C@]3(C)[C@H](CC[C@@H]4[C@@]5(C)CC[C@H](O[C@@H]6O[C@H](CO)[C@@H](O)[C@H](O)[C@H]6O)C(C)(C)[C@@H]5CC[C@]43C)[C@@H]12	–	–	> 75
C=C(C)[C@@H]1CC[C@]2(C(=O)O)CC[C@]3(C)[C@H](CC[C@@H]4[C@@]5(C)CC[C@H](O[C@H]6O[C@H](CO)[C@@H](O)[C@H](O)[C@@H]6O)C(C)(C)[C@@H]5CC[C@]43C)[C@@H]12	15	13	34
CC1(C)CC[C@]23CC[C@]4(C)[C@H](CC[C@@H]5[C@@]6(C)CC[C@H](O[C@H]7OC[C@H](O)[C@H](O)[C@H]7O)C(C)(C)[C@@H]6CC[C@]54C)[C@H]2[C@@H]1OC3	> 75	> 75	> 75
CC1(C)CC[C@]23CC[C@]4(C)[C@H](CC[C@@H]5[C@@]6(C)CC[C@H](O[C@@H]7OC[C@@H](O)[C@H](O)[C@H]7O)C(C)(C)[C@@H]6CC[C@]54C)[C@H]2[C@@H]1OC3	> 75	> 75	> 75
CC1(C)CC[C@]23CC[C@]4(C)[C@H](CC[C@@H]5[C@@]6(C)CC[C@H](O[C@@H]7O[C@H](CO)[C@H](O)[C@H](O)[C@H]7O)C(C)(C)[C@@H]6CC[C@]54C)[C@H]2[C@@H]1OC3=O	> 75	> 75	> 75
CC1(C)CC[C@]23CC[C@]4(C)[C@H](CC[C@@H]5[C@@]6(C)CC[C@H](O[C@@H]7OC[C@@H](O)[C@H](O)[C@H]7O)C(C)(C)[C@@H]6CC[C@]54C)[C@H]2[C@@H]1OC3=O	> 75	> 75	> 75
CC1(C)CC[C@]23CC[C@]4(C)[C@H](CC[C@@H]5[C@@]6(C)CC[C@H](O[C@@H]7O[C@H](CO)[C@H](O)[C@H](O)[C@H]7O)C(C)(C)[C@@H]6CC[C@]54C)[C@H]2[C@@H]1OC3	40	30	30
CC1(C)CC[C@]23CC[C@]4(C)[C@H](CC[C@@H]5[C@@]6(C)CC[C@H](O[C@H]7O[C@H](CO)[C@@H](O)[C@H](O)[C@@H]7O)C(C)(C)[C@@H]6CC[C@]54C)[C@H]2[C@@H]1OC3=O	> 75	> 75	> 75
C=C(C)[C@@H]1CC[C@]2(C(=O)O)CC[C@]3(C)[C@H](CC[C@@H]4[C@@]5(C)CC[C@H](OC(C)=O)C(C)(C)[C@@H]5CC[C@]43C)[C@@H]12	20	57	18
C=C(C)[C@@H]1CC[C@]2(C(=O)O)CC[C@]3(C)[C@H](CC[C@@H]4[C@@]5(C)CC[C@H](O[C@@H]6O[C@H](CO)[C@H](O)[C@H](O)[C@H]6O)C(C)(C)[C@@H]5CC[C@]43C)[C@@H]12	> 75	> 75	> 75
C=C(C)[C@@H]1CC[C@]2(C(=O)O)CC[C@]3(C)[C@H](CC[C@@H]4[C@@]5(C)CC[C@H](O[C@@H]6OC[C@@H](O)[C@H](O)[C@H]6O)C(C)(C)[C@@H]5CC[C@]43C)[C@@H]12	18	20	15
CC1(C)CC[C@]23CC[C@]4(C)[C@H](CC[C@@H]5[C@@]6(C)CC[C@H](O[C@@H]7O[C@H](CO)[C@@H](O)[C@H](O)[C@H]7O)C(C)(C)[C@@H]6CC[C@]54C)[C@H]2[C@@H]1OC3=O	> 75	> 75	> 75
C[C@@H]1O[C@H](O[C@H]2CC[C@]3(C)[C@H]4CC[C@@H]5[C@H]6[C@@H]7OC(=O)[C@@]6(CCC7(C)C)CC[C@@]5(C)[C@]4(C)CC[C@H]3C2(C)C)[C@@H](O)[C@@H](O)[C@@H]1O	> 75	> 75	> 75
C=C(C)[C@@H]1CC[C@]2(CO)CC[C@]3(C)[C@H](CC[C@@H]4[C@@]5(C)CC[C@H](O[C@@H]6O[C@H](CO)[C@@H](O)[C@H](O)[C@H]6O)C(C)(C)[C@@H]5CC[C@]43C)[C@@H]12	> 75	> 75	> 75
C=C(C)[C@@H]1CC[C@]2(CO)CC[C@]3(C)[C@H](CC[C@@H]4[C@@]5(C)CC[C@H](O[C@@H]6O[C@H](CO)[C@H](O)[C@H](O)[C@H]6O)C(C)(C)[C@@H]5CC[C@]43C)[C@@H]12	> 75	> 75	> 75
C=C(C)[C@@H]1CC[C@]2(CO)CC[C@]3(C)[C@H](CC[C@@H]4[C@@]5(C)CC[C@H](O[C@@H]6OC[C@@H](O)[C@H](O)[C@H]6O)C(C)(C)[C@@H]5CC[C@]43C)[C@@H]12	> 75	> 75	> 75
CC1(C)CC[C@]23CC[C@]4(C)[C@H](CC[C@@H]5[C@@]6(C)CC[C@H](O[C@@H]7O[C@H](CO)[C@@H](O)[C@H](O)[C@H]7O)C(C)(C)[C@@H]6CC[C@]54C)[C@H]2[C@@H]1OC3	40	40	31
C[C@@H]1O[C@H](O[C@H]2CC[C@]3(C)[C@H]4CC[C@@H]5[C@H]6[C@@H]7OC[C@@]6(CCC7(C)C)CC[C@@]5(C)[C@]4(C)CC[C@H]3C2(C)C)[C@@H](O)[C@@H](O)[C@@H]1O	> 75	> 75	> 75
CC1(C)CC[C@]23CC[C@]4(C)[C@H](CC[C@@H]5[C@@]6(C)CC[C@H](O[C@H]7OC[C@H](O)[C@H](O)[C@H]7O)C(C)(C)[C@@H]6CC[C@]54C)[C@H]2[C@@H]1OC3=O	> 75	> 75	> 75
CC1(C)CC[C@]23CC[C@]4(C)[C@H](CC[C@@H]5[C@@]6(C)CC[C@H](O[C@H]7O[C@H](CO)[C@@H](O)[C@H](O)[C@@H]7O)C(C)(C)[C@@H]6CC[C@]54C)[C@H]2[C@@H]1OC3	> 75	> 75	> 75
CC1(C)CC[C@]23CC[C@]4(C)[C@H](CC[C@@H]5[C@@]6(C)CC[C@H](O)C(C)(C)[C@@H]6CC[C@]54C)[C@H]2[C@H]1OC3=O	> 75	> 75	> 75
CC1(C)CC[C@]23CC[C@]4(C)[C@H](CC[C@@H]5[C@@]6(C)CC[C@H](O)C(C)(C)[C@@H]6CC[C@]54C)[C@H]2[C@H]1OC3 [ALLOBETULIN]	> 75	> 75	> 75
